pIC50: −log10 of the molar value. Where “and” joins values, the source holds several entries; their conditions need not be identical. Equal values may be shown once. Calls of active or inactive are those of the source.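 How the source made its calls: active means CPE inhibition of 50% or more; inactive means the rest.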
Assays:
[1] = tested on: HEp-2 RSV Long CPE inhibition, luminescence viability; experiment: antiviral activity against respiratory syncytial virus – cell-based, synthesized compounds, set 14, dose response (AID 588485)
In short: (§1)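 Incubation – 6 days at 37 °C · Assay system – RSV Long-infected HEp-2 cells · Technique – luminescence-based measurement of virus-induced cytopathic effect · Dosing – 8-point twofold dilution series, 0.39 to 50 µM final, 0.5% DMSO · Controls – uninfected cell-only wells and infected virus control wells · Replication – each dose tested in triplicate · Also added – RSV Long, MOI 0.45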

[2] = as above; conditions: HEp-2 RSV Long CPE inhibition, luminescence viability; at 50 µM (top of the series)
In short: as §1

With CN(C)c1ccc(Cn2c(=O)n(Cc3ccc(C(=O)NCC4COC4)cc3)c(=O)c3ccccc32)cc1 the pIC50 [1] was 5.90.

With O=C(O)c1ccc(Cn2c(=O)n(Cc3ccc(C(=O)NCC4COC4)cc3)c(=O)c3ccccc32)cc1 the CPE inhibition [2] was 0.24% (inactive) and 0.09% (inactive).

In the case of CC(C)c1ccc(Cn2c(=O)n(Cc3ccc(C(=O)NCc4ccco4)cc3)c(=O)c3ccccc32)cc1, the pIC50 [1] was 5.87.

COCCCNC(=O)c1ccc(Cn2c(=O)c3ccccc3n(Cc3ccc([N+](=O)[O-])cc3)c2=O)cc1 showed a pIC50 [1] of 6.34.
